In the library only some 3.3% were active in any assay of this set; here they are far more common.
Arrestin-AP2 inh: inhibitors of beta-arrestin/AP2 binding, primary screen, biochemical, GPCR trafficking, flow cytometry; inhibition, % at 10 µM; actives 0.31% (n = 340,000); FITC-arrestin peptide / GST-AP2 beads; AP2 beta2 appendage carries R879A mutation; beta-arrestin 1 C-terminal peptide binding to AP2 beta2-adaptin appendage (human);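 active = inhibition above a set limit, near 3 SD of compounds lacking own fluorescence, cut at about 54% in these data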
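System: GST-AP2 R879A glutathione beads; medium: PBS, Tween 20 0.05%, BSA 0.1%; reagent: fluorescein-tagged arrestin peptide at 50 nM final; schedule: pre-incubation 12 min, peptide binding 1 h, room temperature; detection: flow cytometry, FL1 (488/535 nm); read-out: inhibition as reduced fluorescein signal on beads, percent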
m5-HT2A agonist: mouse Htr2a agonists via beta-arrestin recruitment, primary screen, cell-based, luminescence | CHO-K1 mHTR2A beta-arrestin complementation; percent of 30 µM serotonin response | activation, % at 7.6 µM | actives 0.66% (n = 360,000) | AID 624169, 2012;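 active = activation above a run cutoff, the mean activation of all tested compounds plus 3 SD, cut at about 14% in these data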
HGIII-sPLA2 inh: human group III sPLA2 inhibitors, primary screen, biochemical, QFRET, BODIPY PC-A2 liposome substrate | QFRET BODIPY PC-A2 liposome hydrolysis, fluorescence | inhibition, % at 12.2 µM | actives 0.56% (n = 370,000) | AID 743126, 2013;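 active = inhibition above mean plus 3 SD of compounds lying within the high and low control bounds, cut at about 19% in these data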
M18AAP inhibitor: PfM18AAP inhibitors, malaria aminopeptidase, primary screen, biochemical, QFRET, recombinant enzyme; M18 aspartyl aminopeptidase (Plasmodium falciparum 3D7); H-Glu-NHMec fluorogenic cleavage; inhibition, % at 7.35 µM; actives 1.2% (n = 290,000);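 active = inhibition above the campaign mean inhibition over all tested compounds plus 3 SD, cut at about 28% in these data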
NRP1-CendR mod: modulators of CendR peptide binding to NRP-1, primary screen, biochemical, fluorescence polarization, uHTS; Neuropilin-1 (Homo sapiens), O14786; AID 602438, 2012; actives 0.85% (n = 360,000); inhibition, % at 25 µM; FAM-RPARPAR peptide binding to NRP-1;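 active = inhibition or corrected inhibition above about 18%, plus a signal ratio from 0.5 to 1.5, limit read from the data, passing the limit was not always enough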
Target sequence (O14786 whole entry, looked up): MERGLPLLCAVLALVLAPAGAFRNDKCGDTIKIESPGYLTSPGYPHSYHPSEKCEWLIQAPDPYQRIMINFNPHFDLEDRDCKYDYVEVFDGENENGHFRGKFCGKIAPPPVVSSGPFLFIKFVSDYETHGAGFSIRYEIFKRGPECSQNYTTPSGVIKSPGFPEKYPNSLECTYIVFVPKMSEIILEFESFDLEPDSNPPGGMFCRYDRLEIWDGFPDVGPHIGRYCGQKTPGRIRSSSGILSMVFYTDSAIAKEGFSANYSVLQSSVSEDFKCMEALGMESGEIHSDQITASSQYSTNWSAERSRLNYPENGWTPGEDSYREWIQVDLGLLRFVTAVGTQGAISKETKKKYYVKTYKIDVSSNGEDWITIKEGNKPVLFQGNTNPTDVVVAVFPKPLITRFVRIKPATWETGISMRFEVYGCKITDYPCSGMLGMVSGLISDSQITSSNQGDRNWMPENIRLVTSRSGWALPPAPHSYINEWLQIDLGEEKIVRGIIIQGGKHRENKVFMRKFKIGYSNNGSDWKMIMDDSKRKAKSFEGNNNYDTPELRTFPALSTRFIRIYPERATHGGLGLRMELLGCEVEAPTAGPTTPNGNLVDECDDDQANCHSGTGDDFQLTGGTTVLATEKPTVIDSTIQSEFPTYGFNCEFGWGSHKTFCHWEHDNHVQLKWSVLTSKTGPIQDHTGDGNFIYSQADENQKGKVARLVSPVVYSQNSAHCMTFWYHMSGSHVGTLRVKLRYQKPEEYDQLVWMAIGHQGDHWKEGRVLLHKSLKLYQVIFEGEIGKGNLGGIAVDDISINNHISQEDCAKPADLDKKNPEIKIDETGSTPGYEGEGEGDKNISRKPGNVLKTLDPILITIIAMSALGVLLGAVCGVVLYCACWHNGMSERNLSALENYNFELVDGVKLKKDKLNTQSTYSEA
Lipid droplet: inhibitors of hepatocyte lipid droplet formation, primary screen, imaging, high-throughput imaging, BODIPY stain; AML12 mouse hepatocytes, oleate lipid droplets; inhibition, % at 6.5 µM; actives 0.4% (n = 240,000); AID 1656, 2009;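 active = lipid droplet intensity inhibited by at least 50%, with more than 500 cells counted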
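Assay system: AML12 hepatocytes (mouse) / Also added: 100 µM oleic acid challenge / Times: overnight treatment with compound plus oleate / Detection: high-content imaging of BODIPY-stained droplets and DAPI nuclei / Evaluation: % inhibition of lipid droplet signal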
Arr AP2 CP1: inhibitors of arrestin peptide binding to AP2, confirmation, biochemical, cherry pick 1, flow cytometry beads; shares compounds with Arrestin-AP2 inh; GST-AP2 beads, FITC arrestin peptide binding; GST-fused beta2-adaptin appendage, R879A mutant; inhibition, % at 10 µM; actives 2% (n = 1,300); AID 504908, 2011;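 active = inhibition above a set limit, roughly 3 SD of non-fluorescent compound noise, cut at about 38% in these data; inactive = inhibition at or below that limit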;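 note: loss of bead fluorescence from 50 nM FITC arrestin peptide bound to appendage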
GST-FITC bead: GST-fluorescein capture on glutathione beads, confirmation, artefact control for arrestin-AP2 inhibitor project, biochemical, cherry pick 1, flow cytometry. shares compounds with Arrestin-AP2 inh. GST-fluorescein binding to GSH beads, fluorescence, counter-screen. inhibition, % at 10 µM. actives 2% (n = 1,300). AID 588338, 2011;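 active = inhibition above 50%, about 3 SD of the inhibition seen with non-fluorescent compounds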;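 note: fluorescein maleimide labelled GST captured on 4 micron glutathione beads; higher means more loss of bead fluorescence from quenching or blocked binding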
Numbers stand for hits; - = inactive; . = no result shown.

SMILES | Arrestin-AP2 inh | m5-HT2A agonist | HGIII-sPLA2 inh | M18AAP inhibitor | NRP1-CendR mod | Lipid droplet | Arr AP2 CP1 | GST-FITC bead
CC(C)c1ccc(NC(=O)c2ccccc2NC(=O)C2CCCCC2C(=O)O)cc1 (configuration not stated) | 54.0 | - | - | - | - | - | - | -
Cc1cnc(NC(=O)Nc2ccccc2)c(C)n1 | - | - | - | - | - | . | - | -
Cc1cccc(S(=O)(=O)NCCc2cn3ccccc3n2)c1 | - | - | - | - | - | - | . | .
O=C(OCc1ccc(F)cc1)c1ccc2c(c1)-c1ccccc1C2=O | 94.1 | - | - | - | - | . | - | -
CN(Cc1ccc2c(c1)CCCN2C)C(=O)[C@H]1O[C@@H](n2cnc3c(N)ncnc32)[C@H](O)[C@@H]1O | . | - | - | . | - | . | . | .
O=C(CNC(=O)c1ccccc1)NCC(=O)OCC(=O)c1ccc(F)cc1 | - | - | - | - | - | . | . | .
C=C(C)c1cccc(C(C)(C)NC(=O)N2CCN(CC)CC2)c1 | - | - | - | - | - | - | . | .
Cc1cc(NC(=O)c2ccccc2)n(-c2nc3ccccc3[nH]2)n1 | - | - | - | - | - | - | - | -
CCC(C)N(C(=O)COC(=O)c1ccccc1SCC(=O)N1CCCC1)C1CCS(=O)(=O)C1 (configuration not stated) | 54 | - | - | - | - | - | - | -
Cc1ccc([C@H]2N[C@]3(CCCN(Cc4ccc(F)cc4)C3=O)[C@H]3C(=O)N(C)C(=O)[C@@H]23)cc1 | . | - | - | . | - | . | . | .
CC(=O)Nc1ccc(S(=O)(=O)NC(C(=O)O)C(C)O)cc1 (configuration not stated) | 54.5 | - | - | - | - | - | - | -
O=C(COc1ccccc1Br)NC(=O)NC1CCCC1 | 56 | - | - | . | - | . | - | -
COc1ccc(NS(=O)(=O)c2ccc(Br)cc2)cn1 | 56.5 | - | - | - | - | - | - | -
CCOC(=O)C1CCN(c2cc3c(cc2NC(=O)c2cc(OC)ccc2Br)n(C)c(=O)n3C)CC1 | - | - | - | - | - | - | - | -
COc1ccc(NC(=O)/C(=C\c2cc(OC)c(OC)cc2[N+](=O)[O-])NC(=O)c2ccccc2)cc1 | 59.8 | - | - | - | - | . | - | -
O=C(Nc1ccccc1)Nc1cnccn1 | - | - | - | - | - | - | - | -
O=C(Nc1cccc(Cl)c1)Nc1cnccn1 | - | - | - | - | - | - | - | -
Cc1cc(C(=O)Nc2nc3c(C)cccc3s2)c(C)o1 | - | - | - | - | - | - | . | .
CCNC(=O)OC[C@H]1O[C@H](C#Cc2ccc(C(C)(C)C)cc2)C=C[C@H]1OC(C)=O | . | . | - | . | . | . | . | .
COc1ccccc1NS(=O)(=O)c1cccc(C(=O)NCC2(N3CCCCC3)CCCCC2)c1 | - | - | - | . | - | . | - | -
O=C(CSc1nnc(COc2ccc(Cl)cc2)o1)N(c1ccccc1)C1CCS(=O)(=O)C1 (configuration not stated) | . | - | - | . | - | . | . | .
O=C(Nc1cc(C(F)(F)F)ccc1N1CCOCC1)C1=COCCO1 | 55 | - | - | . | - | . | - | -
CCCCC1O[C@@H](C)[C@@H]2CN3CCc4c([nH]c5ccccc45)[C@@H]3C[C@@H]2N1C (some centres not stated) | . | . | - | . | . | . | . | .
COc1ccc(C(O)P(=O)(O)CCc2ccccc2)cc1 (configuration not stated) | 61.6 | - | - | - | - | . | - | -

Assay outcomes deposited in PubChem by several laboratories.
